# Source: ChEMBL document CHEMBL4689842, “EUbOPEN Chemogenomics Library wave 1” (2021)
# Test system: Fibroblast
# Experiment: Multiplex assay against human fibroblast
# Assay type: toxicity, cell-based
# Method in brief: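 Values for tubulin, mitochondrial-mass and membrane-permeability phenotypes are per cents of cells with healthy nuclei. These cells were identified by CellPathfinder machine-learning gating of live cells that had been stained at seeding with Hoechst33342, BioTracker Green Microtubule Cytoskeleton Dye, MitoTracker Red and Annexin V Alexa Fluor 680 and imaged on a CQ1 microscope at 37°C and 5% CO2 after compound addition. The gating first set Hoechst high-intensity objects apart from normal cells, then split normal cells into healthy, pyknosed or fragmented nuclei, and pyknosed cells into mitotic or apoptotic.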
# [1] = 12 h, 1 µM, compound concentration 1 uM, replicate 1
# [2] = 12 h, 1 µM, compound concentration 1 uM, replicate 2
# [3] = 12 h, 10 µM, compound concentration 10 uM, replicate 1
# [4] = 12 h, 10 µM, compound concentration 10 uM, replicate 2
# [5] = 24 h, 1 µM, compound concentration 1 uM, replicate 1
# [6] = 24 h, 1 µM, compound concentration 1 uM, replicate 2
# [7] = 24 h, 10 µM, compound concentration 10 uM, replicate 1
# [8] = 24 h, 10 µM, compound concentration 10 uM, replicate 2
# [9] = 48 h, 1 µM, compound concentration 1 uM, replicate 1
# [10] = 48 h, 1 µM, compound concentration 1 uM, replicate 2
# [11] = 48 h, 10 µM, compound concentration 10 uM, replicate 1
# [12] = 48 h, 10 µM, compound concentration 10 uM, replicate 2
smiles,measurement,setting,value
CNc1oc(-c2cccc3ccccc23)nc1C#N,Population Apoptotic (%),[1],75%
same,Population Fragmented Nuclei (%),[1],65%
same,Population Healthy Nuclei (%),[1],23%
same,Population Hoechst High Intensity Objects (%),[1],70%
same,Population Membrane Permeable-Phenotype (%),[1],25%
same,Population Mitochondria Different-Phenotype (%),[1],0%
same,Population Mitotic Cells (%),[1],25%
same,Population Normal (%),[1],29%
same,Population Pyknosed Nuclei (%),[1],10%
same,Population Tubulin-Different-Phenotype (%),[1],14%
same,Total Cell Count,[1],381
same,Population Apoptotic (%),[2],0%
same,Population Fragmented Nuclei (%),[2],29%
same,Population Healthy Nuclei (%),[2],67%
same,Population Hoechst High Intensity Objects (%),[2],15%
same,Population Membrane Permeable-Phenotype (%),[2],3%
same,Population Mitochondria Different-Phenotype (%),[2],11%
same,Population Mitotic Cells (%),[2],100%
same,Population Normal (%),[2],84%
same,Population Pyknosed Nuclei (%),[2],2%
same,Population Tubulin-Different-Phenotype (%),[2],7%
same,Total Cell Count,[2],100
same,Population Apoptotic (%),[3],92%
same,Population Fragmented Nuclei (%),[3],41%
same,Population Healthy Nuclei (%),[3],23%
same,Population Hoechst High Intensity Objects (%),[3],64%
same,Population Membrane Permeable-Phenotype (%),[3],0%
same,Population Mitochondria Different-Phenotype (%),[3],0%
same,Population Mitotic Cells (%),[3],7%
same,Population Normal (%),[3],35%
same,Population Pyknosed Nuclei (%),[3],35%
same,Population Tubulin-Different-Phenotype (%),[3],0%
same,Total Cell Count,[3],3193
same,Population Apoptotic (%),[4],80%
same,Population Fragmented Nuclei (%),[4],55%
same,Population Healthy Nuclei (%),[4],16%
same,Population Hoechst High Intensity Objects (%),[4],46%
same,Population Membrane Permeable-Phenotype (%),[4],1%
same,Population Mitochondria Different-Phenotype (%),[4],3%
same,Population Mitotic Cells (%),[4],19%
same,Population Normal (%),[4],53%
same,Population Pyknosed Nuclei (%),[4],28%
same,Population Tubulin-Different-Phenotype (%),[4],24%
same,Total Cell Count,[4],92
same,Population Apoptotic (%),[5],33%
same,Population Fragmented Nuclei (%),[5],66%
same,Population Healthy Nuclei (%),[5],27%
same,Population Hoechst High Intensity Objects (%),[5],70%
same,Population Membrane Permeable-Phenotype (%),[5],6%
same,Population Mitochondria Different-Phenotype (%),[5],0%
same,Population Mitotic Cells (%),[5],66%
same,Population Normal (%),[5],29%
same,Population Pyknosed Nuclei (%),[5],5%
same,Population Tubulin-Different-Phenotype (%),[5],3%
same,Total Cell Count,[5],391
same,Population Apoptotic (%),[6],25%
same,Population Fragmented Nuclei (%),[6],28%
same,Population Healthy Nuclei (%),[6],67%
same,Population Hoechst High Intensity Objects (%),[6],6%
same,Population Membrane Permeable-Phenotype (%),[6],1%
same,Population Mitochondria Different-Phenotype (%),[6],10%
same,Population Mitotic Cells (%),[6],75%
same,Population Normal (%),[6],93%
same,Population Pyknosed Nuclei (%),[6],3%
same,Population Tubulin-Different-Phenotype (%),[6],21%
same,Total Cell Count,[6],113
same,Population Apoptotic (%),[7],93%
same,Population Fragmented Nuclei (%),[7],44%
same,Population Healthy Nuclei (%),[7],24%
same,Population Hoechst High Intensity Objects (%),[7],66%
same,Population Membrane Permeable-Phenotype (%),[7],1%
same,Population Mitochondria Different-Phenotype (%),[7],0%
same,Population Mitotic Cells (%),[7],6%
same,Population Normal (%),[7],33%
same,Population Pyknosed Nuclei (%),[7],31%
same,Population Tubulin-Different-Phenotype (%),[7],0%
same,Total Cell Count,[7],2998
same,Population Apoptotic (%),[8],81%
same,Population Fragmented Nuclei (%),[8],57%
same,Population Healthy Nuclei (%),[8],16%
same,Population Hoechst High Intensity Objects (%),[8],44%
same,Population Membrane Permeable-Phenotype (%),[8],3%
same,Population Mitochondria Different-Phenotype (%),[8],3%
same,Population Mitotic Cells (%),[8],18%
same,Population Normal (%),[8],55%
same,Population Pyknosed Nuclei (%),[8],25%
same,Population Tubulin-Different-Phenotype (%),[8],26%
same,Total Cell Count,[8],116
same,Population Apoptotic (%),[9],40%
same,Population Fragmented Nuclei (%),[9],71%
same,Population Healthy Nuclei (%),[9],23%
same,Population Hoechst High Intensity Objects (%),[9],77%
same,Population Membrane Permeable-Phenotype (%),[9],22%
same,Population Mitochondria Different-Phenotype (%),[9],4%
same,Population Mitotic Cells (%),[9],60%
same,Population Normal (%),[9],22%
same,Population Pyknosed Nuclei (%),[9],5%
same,Total Cell Count,[9],411
same,Population Apoptotic (%),[10],80%
same,Population Fragmented Nuclei (%),[10],75%
same,Population Healthy Nuclei (%),[10],19%
same,Population Hoechst High Intensity Objects (%),[10],78%
same,Population Membrane Permeable-Phenotype (%),[10],31%
same,Population Mitochondria Different-Phenotype (%),[10],0%
same,Population Mitotic Cells (%),[10],20%
same,Population Normal (%),[10],21%
same,Population Pyknosed Nuclei (%),[10],4%
same,Population Tubulin-Different-Phenotype (%),[10],4%
same,Total Cell Count,[10],519
same,Population Apoptotic (%),[11],85%
same,Population Fragmented Nuclei (%),[11],47%
same,Population Healthy Nuclei (%),[11],22%
same,Population Hoechst High Intensity Objects (%),[11],65%
same,Population Membrane Permeable-Phenotype (%),[11],0%
same,Population Mitochondria Different-Phenotype (%),[11],0%
same,Population Mitotic Cells (%),[11],14%
same,Population Normal (%),[11],34%
same,Population Pyknosed Nuclei (%),[11],30%
same,Population Tubulin-Different-Phenotype (%),[11],0%
same,Total Cell Count,[11],2643
same,Population Fragmented Nuclei (%),[12],46%
same,Population Healthy Nuclei (%),[12],23%
same,Population Hoechst High Intensity Objects (%),[12],69%
same,Population Normal (%),[12],30%
same,Population Tubulin-Different-Phenotype (%),[12],1%
same,Total Cell Count,[12],2437
Cl.Cl.NC1(c2ccc(-c3nc4ccn5c(=O)[nH]nc5c4cc3-c3ccccc3)cc2)CCC1,Population Apoptotic (%),[1],71%
same,Population Fragmented Nuclei (%),[1],35%
same,Population Healthy Nuclei (%),[1],48%
same,Population Hoechst High Intensity Objects (%),[1],42%
same,Population Membrane Permeable-Phenotype (%),[1],4%
same,Population Mitotic Cells (%),[1],28%
same,Population Normal (%),[1],57%
same,Population Pyknosed Nuclei (%),[1],15%
same,Population Tubulin-Different-Phenotype (%),[1],6%
same,Total Cell Count,[1],437
same,Population Apoptotic (%),[2],87%
same,Population Fragmented Nuclei (%),[2],55%
same,Population Healthy Nuclei (%),[2],35%
same,Population Hoechst High Intensity Objects (%),[2],45%
same,Population Membrane Permeable-Phenotype (%),[2],19%
same,Population Mitochondria Different-Phenotype (%),[2],0%
same,Population Mitotic Cells (%),[2],12%
same,Population Normal (%),[2],54%
same,Population Pyknosed Nuclei (%),[2],9%
same,Population Tubulin-Different-Phenotype (%),[2],16%
same,Total Cell Count,[2],161
same,Population Apoptotic (%),[3],37%
same,Population Fragmented Nuclei (%),[3],19%
same,Population Healthy Nuclei (%),[3],38%
same,Population Hoechst High Intensity Objects (%),[3],49%
same,Population Membrane Permeable-Phenotype (%),[3],7%
same,Population Mitochondria Different-Phenotype (%),[3],4%
same,Population Mitotic Cells (%),[3],62%
same,Population Normal (%),[3],50%
same,Population Pyknosed Nuclei (%),[3],41%
same,Population Tubulin-Different-Phenotype (%),[3],42%
same,Total Cell Count,[3],610
same,Population Apoptotic (%),[4],80%
same,Population Fragmented Nuclei (%),[4],71%
same,Population Healthy Nuclei (%),[4],14%
same,Population Hoechst High Intensity Objects (%),[4],69%
same,Population Membrane Permeable-Phenotype (%),[4],0%
same,Population Mitochondria Different-Phenotype (%),[4],40%
same,Population Mitotic Cells (%),[4],20%
same,Population Normal (%),[4],30%
same,Population Pyknosed Nuclei (%),[4],14%
same,Population Tubulin-Different-Phenotype (%),[4],20%
same,Total Cell Count,[4],114
same,Population Apoptotic (%),[5],45%
same,Population Fragmented Nuclei (%),[5],33%
same,Population Healthy Nuclei (%),[5],51%
same,Population Hoechst High Intensity Objects (%),[5],49%
same,Population Membrane Permeable-Phenotype (%),[5],1%
same,Population Mitochondria Different-Phenotype (%),[5],1%
same,Population Mitotic Cells (%),[5],54%
same,Population Normal (%),[5],50%
same,Population Pyknosed Nuclei (%),[5],15%
same,Population Tubulin-Different-Phenotype (%),[5],9%
same,Total Cell Count,[5],428
same,Population Apoptotic (%),[6],57%
same,Population Fragmented Nuclei (%),[6],57%
same,Population Healthy Nuclei (%),[6],32%
same,Population Hoechst High Intensity Objects (%),[6],51%
same,Population Membrane Permeable-Phenotype (%),[6],8%
same,Population Mitochondria Different-Phenotype (%),[6],0%
same,Population Mitotic Cells (%),[6],42%
same,Population Normal (%),[6],48%
same,Population Pyknosed Nuclei (%),[6],9%
same,Population Tubulin-Different-Phenotype (%),[6],16%
same,Total Cell Count,[6],157
same,Population Apoptotic (%),[7],24%
same,Population Fragmented Nuclei (%),[7],17%
same,Population Healthy Nuclei (%),[7],38%
same,Population Hoechst High Intensity Objects (%),[7],53%
same,Population Membrane Permeable-Phenotype (%),[7],5%
same,Population Mitochondria Different-Phenotype (%),[7],10%
same,Population Mitotic Cells (%),[7],75%
same,Population Normal (%),[7],46%
same,Population Pyknosed Nuclei (%),[7],44%
same,Population Tubulin-Different-Phenotype (%),[7],42%
same,Total Cell Count,[7],622
same,Population Apoptotic (%),[8],83%
same,Population Fragmented Nuclei (%),[8],70%
same,Population Healthy Nuclei (%),[8],14%
same,Population Hoechst High Intensity Objects (%),[8],57%
same,Population Membrane Permeable-Phenotype (%),[8],50%
same,Population Mitochondria Different-Phenotype (%),[8],33%
same,Population Mitotic Cells (%),[8],16%
same,Population Normal (%),[8],42%
same,Population Pyknosed Nuclei (%),[8],14%
same,Population Tubulin-Different-Phenotype (%),[8],16%
same,Total Cell Count,[8],97
